High-throughput results deposited in PubChem BioAssay by several laboratories.
NPY1 pot ag: NPY-Y1 receptor potentiators or agonists, primary screen, cell-based. activation, % at 3.6 µM. NPY-Y1 expressing cells, potentiator/agonist activation. actives 0.37% (n = 220,000); in the data active = activation above about 33%, passing the limit was not always enough;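 also: cells stimulated with NPY at EC10 then isoproterenol at EC100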
NPY Y1 blocker: NPY-Y1 receptor antagonists, primary screen, cell-based | actives 1% (n = 200,000) | inhibition, % at 3.6 µM | HEK293-CNG Y1 cells, membrane potential fluorescence; NPY at EC95, then isoproterenol | AID 1040, 2008;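 active = inhibition above the campaign mean inhibition of all tested compounds plus 3 SD, cut at about 20% in these data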
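Material: HEK293 cells with Y1 receptor plus CNG channel; times: compound incubation 1 h at room temperature, readout 45 min post-stimulation; signal: fluorescence, membrane potential probe; read-out basis: fluorescence ratio normalized to % inhibition between controls; benchmarks: full-block control isoproterenol-only wells, zero-block control NPY plus isoproterenol wells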
EP2 antag: human EP2 receptor antagonists, primary screen, TR-FRET cAMP, C6 glioma cells. Prostaglandin E2 receptor EP2 subtype (Homo sapiens), P43116. C6 glioma cells expressing human EP2; cells stimulated with saturating PGE2. inhibition, % at 25 µM. actives 0.52% (n = 260,000). AID 1422, 2008;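 active = percent inhibition above 40 after rounding to a whole number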;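 also: rat C6 glioma host cells with rolipram phosphodiesterase inhibitor present; the protocol text gives 20 µM as final concentration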
Target sequence (P43116 whole entry, looked up): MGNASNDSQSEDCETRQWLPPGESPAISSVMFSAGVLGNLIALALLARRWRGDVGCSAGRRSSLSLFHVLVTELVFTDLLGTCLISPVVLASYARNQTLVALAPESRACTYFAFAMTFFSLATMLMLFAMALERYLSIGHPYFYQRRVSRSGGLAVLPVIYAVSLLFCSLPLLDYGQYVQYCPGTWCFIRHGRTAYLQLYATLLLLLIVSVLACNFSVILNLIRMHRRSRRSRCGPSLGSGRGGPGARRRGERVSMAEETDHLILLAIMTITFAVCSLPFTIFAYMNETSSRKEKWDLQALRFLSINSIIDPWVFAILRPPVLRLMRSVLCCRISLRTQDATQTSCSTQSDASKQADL
EP2 mod: EP2 receptor modulators, cAMP readout, primary screen, cell-based, HTRF cAMP, PGE2 stimulation | Prostaglandin E2 receptor EP2 subtype (Homo sapiens), P43116 | EP2-expressing cells, cAMP HTRF FRET, PGE2 co-stimulation | induction, % at 25 µM | actives 0.83% (n = 260,000);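 active = compounds whose cAMP rise, as percent of the full-agonist control response, exceeds 60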;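 also: rat C6 glioma line stably carrying human EP2 under a CMV promoter; the protocol text gives 20 µM as final concentration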
NPY2 pot ag: NPY-Y2 potentiators or agonists, primary screen, cell-based. Neuropeptide Y receptor type 2 (Homo sapiens), P49146. cells expressing NPY-Y2, potentiator/agonist read-out. activation, % at 3.6 µM. actives 0.45% (n = 220,000). AID 1359, 2008; in the data active = activation above about 27%;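 also: cells stimulated with NPY near EC25 plus isoproterenol at EC100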
NPY-Y2 antag: NPY-Y2 receptor antagonists, primary screen, cell-based | inhibition, % at 2.7 µM | AID 793, 2007 | actives 0.99% (n = 140,000) | Neuropeptide Y receptor type 2 (Homo sapiens), P49146 | NPY-Y2 expressing cells, antagonist mode; in the data active = inhibition above about 17%
EP2 cAMP induct: cAMP induction in EP2, EP4, beta2-AR and parental cells, confirmation, counter-screen for EP2 modulator project, cell-based, five parallel assays, C6 glioma, HEK293 | shares compounds with EP2 mod | cAMP HTRF induction; plus low (about EC15) PGE2 agonist | calls only at 20 µM (by protocol) | actives 47% (n = 1,300);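 active = cAMP induction above 50% in the main assay while under 30% in all four parallel counter assays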;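 also: rat C6 glioma cells stably expressing human EP2 receptor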
Each line names hits and unclear results; the compound was inactive in the other large screens (follow-up assays come after a bar, where shown). Shown are actives, neighbours in structure and some others; about 2.8% of the full set was active somewhere.

CNC(=O)CSc1nc(-c2ccccc2)c(-c2ccccc2)o1	none (no result: NPY-Y2 antag)
O=c1cc2c(nn1Cc1c(Cl)cccc1Cl)-c1ccccc1CC2	EP2 mod 78 | EP2 cAMP induct active
CCOC(=O)Cn1c(=S)[nH]c2c(oc3ccc(Cl)cc32)c1=O	EP2 mod 98 | EP2 cAMP induct inactive
Cc1cc(C)nc(NC(=O)CSc2nc3ccccc3o2)n1	none
CCOC(=O)c1c(-c2cccs2)csc1NC(=O)CN1CCOCC1	EP2 mod 69 | EP2 cAMP induct inactive
CC(C)c1nc2sc3c(NCc4ccccc4)ncnc3c2c2c1COC(C)(C)C2	none
Cc1nnc(C)n1/N=C/c1ccccc1	none
Cc1ccc(C)n1-c1ccc(N(C)C)cc1	EP2 mod 66.0 (no result: NPY-Y2 antag) | EP2 cAMP induct inactive
COc1ccccc1-n1c(SCC(N)=O)nnc1-c1ccccc1	none
CCOC(=O)c1cccc2c1-c1ccccc1/C2=N/O	none
Cc1nnc(SCC(=O)N2c3ccccc3C(C)(c3ccccc3)CC2(C)C)s1 (configuration not stated)	EP2 mod 67 | EP2 cAMP induct inactive
Cc1onc(-c2ccccc2)c1C(=O)N(Cc1ccco1)Cc1cccs1	EP2 mod 98 (no result: NPY-Y2 antag) | EP2 cAMP induct active
COc1ccc(Cl)cc1-n1c(C)ccc1C	EP2 mod 69 | EP2 cAMP induct inactive
Cc1cc(C)n(-c2nc3ccccc3nc2Nc2ccc3[nH]c(=O)[nH]c3c2)n1	EP2 mod 83.0 | EP2 cAMP induct inactive
CCn1c(N2CCC(C(=O)NCc3cccnc3)CC2)nc2ccccc21	none (no result: NPY1 pot ag, NPY Y1 blocker, EP2 antag, NPY2 pot ag, NPY-Y2 antag)
COc1ccc(-c2cc(C(F)(F)F)nc(N3CCCCC3)n2)cc1OC	none | EP2 cAMP induct active
O=P(c1ccccc1)(c1ccccc1)c1nc(-c2ccccc2)oc1NCc1ccccc1	EP2 mod 94.3 (no result: NPY-Y2 antag) | EP2 cAMP induct active
COc1ccc(Nc2cc(C)c3ccccc3n2)cc1	none (no result: NPY-Y2 antag)
CCOC(=O)C1=C(CC)Nc2ccccc2N/C1=N\S(=O)(=O)c1ccc2ccccc2c1	none (no result: NPY-Y2 antag)
CCOC(=O)C1CCN(C(c2cc3cc(C)c(C)cc3[nH]c2=O)c2nnnn2CCOC)CC1 (configuration not stated)	none (no result: NPY1 pot ag, NPY Y1 blocker, NPY2 pot ag, NPY-Y2 antag)
CCOC(=O)c1oc2ccccc2c1NC(=O)c1cccc(OC)c1OC	EP2 mod 66 | EP2 cAMP induct inactive
O=C(O)c1ccc(-c2ccccc2C(F)(F)F)o1	EP2 mod 82.9 | EP2 cAMP induct active
CCN(CCO)c1ncnc2c1sc1nc(C(C)C)c3c(c12)CC(C)(C)OC3	EP2 mod 79 | EP2 cAMP induct inactive
Cc1ccc2nc(N3C(=O)C(O)=C(C(=O)c4ccco4)C3c3ccco3)sc2c1 (configuration not stated)	none (no result: NPY1 pot ag, NPY Y1 blocker, NPY2 pot ag, NPY-Y2 antag)
CCc1c(C)nc2c(-c3ccc(OC)cc3)c(C)nn2c1C	none (no result: NPY1 pot ag, NPY Y1 blocker, EP2 antag, NPY2 pot ag, NPY-Y2 antag)
CCOP(=O)(OCC)c1nc(-c2cccc3ccccc23)oc1NCCc1ccc(OC)cc1	none | EP2 cAMP induct inactive
CCn1c(COc2ccc(Cl)cc2)nnc1SCC(=O)NCc1ccco1	none (no result: NPY1 pot ag, NPY Y1 blocker, NPY2 pot ag, NPY-Y2 antag)
C/C(=N\N)c1c(-c2ccccc2)c2cc(C)ccc2[nH]c1=O	none (no result: NPY Y1 blocker, NPY-Y2 antag)
OC1(c2ccccc2)CCN(Cc2cccc(OCc3cccnc3)c2)C1 (configuration not stated)	none (no result: NPY1 pot ag, NPY Y1 blocker, NPY2 pot ag, NPY-Y2 antag)
CCOC(=O)N1CCC(=C2c3ccc(Cl)cc3CCc3cccnc32)CC1	none | EP2 cAMP induct inactive
C=CCn1c(=S)[nH]c2sccc2c1=O	none (no result: NPY-Y2 antag) | EP2 cAMP induct inactive
Cc1cc(C(=O)CSc2nc3ccccc3c(=O)[nH]2)c(C)n1CC1CCCO1 (configuration not stated)	none (no result: NPY-Y2 antag)
O=C(c1ccccc1F)N1CCC(Cn2nc(-c3cccs3)ccc2=O)CC1	none (no result: NPY1 pot ag, NPY Y1 blocker, EP2 antag, NPY2 pot ag, NPY-Y2 antag)
COc1ccc(-c2c(C(C)=O)c(C)nc3sc4c(c23)NC(c2ccccc2)NC4=O)cc1 (configuration not stated)	EP2 mod 70 | EP2 cAMP induct inactive
O=C1CCCc2ccccc2N1Cc1cccc(Cl)c1	EP2 mod 72 | EP2 cAMP induct inactive
